Active and inactive are the calls of the source. The rule behind the calls is not given here.
How the values were obtained:
[1] = system: Pseudomonas aeruginosa; experiment: Induction of biofilm degradation of Pseudomonas aeruginosa clinical isolate 25 at sub MIC concentration incubated for 1 hr by crystal violet staining analysis; assay type: functional
Outline: (§1)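 Bacteria at 1 × 10^6 CFU/mL in BM2 grown static at 37 °C for 24 h to form biofilm. Wells rinsed of unattached cells, then exposed for 1 h to serial peptide dilutions (1.56–50 μM). Washed, stained with 0.1% crystal violet, A590 read. Biomass given as % of untreated biofilm; no-bacteria wells as blanks. At least three biological repeats.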

[2] = system: Pseudomonas aeruginosa; experiment: Induction of biofilm degradation of Pseudomonas aeruginosa clinical isolate 71 at sub MIC concentration incubated for 1 hr by crystal violet staining analysis; assay type: functional; outline: as §1
[3] = system: Pseudomonas aeruginosa; experiment: Induction of biofilm degradation of Pseudomonas aeruginosa clinical isolate 172 at sub MIC concentration incubated for 1 hr by crystal violet staining analysis; assay type: functional; outline: as §1
[4] = system: Pseudomonas aeruginosa; experiment: Induction of biofilm degradation of Pseudomonas aeruginosa clinical isolate 238 at sub MIC concentration incubated for 1 hr by crystal violet staining analysis; assay type: functional; outline: as §1
[5] = system: Pseudomonas aeruginosa; experiment: Induction of biofilm degradation of Pseudomonas aeruginosa clinical isolate 251 at sub MIC concentration incubated for 1 hr by crystal violet staining analysis; assay type: functional; outline: as §1
[6] = system: Pseudomonas aeruginosa; experiment: Induction of biofilm degradation of Pseudomonas aeruginosa clinical isolate 629 at sub MIC concentration incubated for 1 hr by crystal violet staining analysis; assay type: functional; outline: as §1
[7] = system: Pseudomonas aeruginosa; experiment: Induction of biofilm degradation of Pseudomonas aeruginosa clinical isolate 995 at sub MIC concentration incubated for 1 hr by crystal violet staining analysis; assay type: functional; outline: as §1
[8] = Drug degradation in cystic fibrosis patient derived sputum assessed as remaining activity at 100 uM measured after 30 mins by RP-HPLC analysis; assay type: ADME, tissue-based; settings: human, read-out: Drug degradation
Outline: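 Pooled CF patient sputum diluted 10-fold in Ca/Mg-free DPBS, centrifuged at 1000 rpm for 10 min. Peptide added to the supernatant at 100 μM final and held at 37 °C. Stopped with 10% HCl. Residual peptide measured by RP-HPLC on C18 with a 20–60% ACN gradient (0.1% TFA) over 50 min, as % of the unincubated mixture.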

[9] = system: Pseudomonas aeruginosa; experiment: Antibiofilm activity against Pseudomonas aeruginosa clinical isolate 24 assessed as inhibition of biofilm formation at 1.56 uM incubated for 24 hrs by crystal violet staining based microtiter plate method; assay type: functional, organism-based
Outline: (§2)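 Washed overnight cultures in BM2 medium at 1 × 10^6 CFU/mL with 2-fold serial peptide dilutions in a U-bottom 96-well plate. Incubated 24 h at 37 °C without agitation. Unattached cells washed off, then 0.1% crystal violet stain read at 590 nm. No-bacteria blanks. Biomass expressed as % of untreated biofilm. At least three biological repeats.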

[10] = system: Pseudomonas aeruginosa; experiment: Antibiofilm activity against Pseudomonas aeruginosa clinical isolate 40 assessed as inhibition of biofilm formation at 1.56 uM incubated for 24 hrs by crystal violet staining based microtiter plate method; assay type: functional, organism-based; outline: as §2
[11] = system: Pseudomonas aeruginosa; experiment: Antibiofilm activity against Pseudomonas aeruginosa clinical isolate 52 assessed as inhibition of biofilm formation at 1.56 uM incubated for 24 hrs by crystal violet staining based microtiter plate method; assay type: functional, organism-based; outline: as §2
[12] = system: Pseudomonas aeruginosa; experiment: Antibiofilm activity against Pseudomonas aeruginosa clinical isolate 71 assessed as inhibition of biofilm formation at 1.56 uM incubated for 24 hrs by crystal violet staining based microtiter plate method; assay type: functional, organism-based; outline: as §2
[13] = system: Pseudomonas aeruginosa; experiment: Antibiofilm activity against Pseudomonas aeruginosa clinical isolate 72 assessed as inhibition of biofilm formation at 1.56 uM incubated for 24 hrs by crystal violet staining based microtiter plate method; assay type: functional, organism-based; outline: as §2
[14] = system: Pseudomonas aeruginosa; experiment: Antibiofilm activity against Pseudomonas aeruginosa clinical isolate 99 assessed as inhibition of biofilm formation at 1.56 uM incubated for 24 hrs by crystal violet staining based microtiter plate method; assay type: functional, organism-based; outline: as §2
[15] = system: Pseudomonas aeruginosa; experiment: Antibiofilm activity against Pseudomonas aeruginosa clinical isolate 995 assessed as inhibition of biofilm formation at 1.56 uM incubated for 24 hrs by crystal violet staining based microtiter plate method; assay type: functional, organism-based; outline: as §2
[16] = system: Pseudomonas aeruginosa; experiment: Antibiofilm activity against Pseudomonas aeruginosa PAO1 assessed as inhibition of biofilm formation at 1.56 uM incubated for 24 hrs by crystal violet staining based microtiter plate method; assay type: functional, organism-based
[17] = system: Pseudomonas aeruginosa; experiment: Antibiofilm activity against Pseudomonas aeruginosa assessed as inhibition of biofilm formation at 0.5 times of MIC incubated for 24 hrs by crystal violet staining based microtiter plate method; assay type: functional, organism-based; outline: as §2
[18] = system: Pseudomonas aeruginosa; experiment: Antibiofilm activity against Pseudomonas aeruginosa clinical isolate 24 in artificial sputum medium at 100 uM incubated for 24 hrs by resazurin staining based microtiter plate method; assay type: functional, organism-based
Outline: (§3)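 Washed overnight culture set to OD ~0.05 in BM2, diluted 1:100 into artificial sputum medium (pH 6.9) in 24-well plates. Grown 3 days aerobically at 37 °C with agitation. Peptides (12.5–100 μM) added for 24 h with agitation. Biofilm disrupted by cellulase for 1 h at 37 °C. Resazurin 0.02% for 1–2 h, fluorescence ex 530/em 590 nm; viability as % of untreated wells.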

[19] = system: Pseudomonas aeruginosa; experiment: Antibiofilm activity against Pseudomonas aeruginosa clinical isolate 82 in artificial sputum medium at 100 uM incubated for 24 hrs by resazurin staining based microtiter plate method; assay type: functional, organism-based; outline: as §3
[20] = system: Pseudomonas aeruginosa; experiment: Antibiofilm activity against Pseudomonas aeruginosa clinical isolate 24 in artificial sputum medium at 50 uM incubated for 24 hrs by resazurin staining based microtiter plate method; assay type: functional, organism-based; outline: as §3
[21] = system: Pseudomonas aeruginosa; experiment: Antibiofilm activity against Pseudomonas aeruginosa PAO1 in artificial sputum medium at 50 uM incubated for 24 hrs by resazurin staining based microtiter plate method; assay type: functional, organism-based; outline: as §3
[22] = system: Pseudomonas aeruginosa; experiment: Antibiofilm activity against Pseudomonas aeruginosa clinical isolate 24 in artificial sputum medium at 25 uM incubated for 24 hrs by resazurin staining based microtiter plate method relative to control; assay type: functional
Outline: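 Overnight cultures were washed, resuspended in BM2 to OD ~0.05, and diluted 1:100 into artificial sputum medium (pH 6.9). Biofilms grew 3 days at 37 °C with aerobic agitation in 24-well plates. Peptides (12.5–100 μM) were then added for 24 h with agitation. Biofilm was disrupted with cellulase for 1 h at 37 °C. Resazurin (0.02%) was added for 1–2 h, fluorescence read at ex 530/em 590 nm, and viability expressed as % of untreated wells.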

[23] = system: Pseudomonas aeruginosa; experiment: Bactericidal activity against Pseudomonas aeruginosa clinical isolate 24 derived from cystic fibrosis patient sputum assessed as killing rate at 10 uM measured after 1 hr by time-kill assay relative to control; assay type: functional
Outline: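 Pooled CF patient sputum diluted 10-fold in 10 mM phosphate buffer (pH 7.0), centrifuged and 0.22 μm filtered. Bacteria at 10^6 CFU/mL in 10% sputum supernatant with 10 μM peptide for 1 h at 37 °C. Diluted and plated on LB agar; colonies counted against untreated plates.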

[24] = system: Pseudomonas aeruginosa; experiment: Induction of biofilm degradation of Pseudomonas aeruginosa clinical isolate 46 derived from cystic fibrosis patient sputum at 1.56 to 50 uM by crystal violet based staining analysis; assay type: functional; settings: dose 1.56-50 µM
Outline: (§4)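 Biofilm grown from 1 × 10^6 CFU/mL in pooled CF patient sputum diluted 10-fold with BM2, static, 37 °C, 24 h. Unattached cells rinsed off, then serial peptide dilutions (1.56–50 μM) applied for 1 h. Washed and stained with 0.1% crystal violet, read at 590 nm. Reported as % of untreated biomass, with no-bacteria blanks.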

[25] = system: Pseudomonas aeruginosa; experiment: Induction of biofilm degradation of Pseudomonas aeruginosa clinical isolate 82 derived from cystic fibrosis patient sputum at 1.56 to 50 uM by crystal violet based staining analysis; assay type: functional; settings: dose 1.56-50 µM; outline: as §4
[26] = system: Pseudomonas aeruginosa; experiment: Induction of biofilm degradation of Pseudomonas aeruginosa clinical isolate 59 at 12.5 uM incubated for 1 hr by crystal violet staining analysis

CC(C)C[C@H](NC(=O)[C@H](CC(C)C)NC(=O)[C@H](CC(C)C)NC(=O)[C@H](CC(C)C)NC(=O)[C@H](CC(C)C)NC(=O)[C@H](CC(C)C)NC(=O)[C@H](CC(C)C)NC(=O)[C@H](CC(C)C)NC(=O)[C@H](CC(C)C)NC(=O)[C@H](CCCCN)NC(=O)[C@H](CCCCN)NC(=O)[C@@H](N)CCCCN)C(=O)N[C@@H](CCCCN)C(=O)N[C@@H](CCCCN)C(=O)N[C@@H](CCCCN)C(N)=O
Activity [1]: Active
Activity [2]: Active
Activity [3]: Active
Activity [4]: Active
Activity [5]: Active
Activity [6]: Active
Activity [7]: Active

CC[C@H](C)[C@H](NC(=O)[C@H](CCCCN)NC(=O)[C@H](CCC(=O)O)NC(=O)[C@H](CCCCN)NC(=O)[C@H](CO)NC(=O)[C@H](CCCCN)NC(=O)[C@H](CCCNC(=N)N)NC(=O)[C@H](Cc1ccccc1)NC(=O)[C@H](Cc1ccccc1)NC(=O)[C@H](CC(=O)O)NC(=O)CNC(=O)[C@H](CC(C)C)NC(=O)[C@@H](N)CC(C)C)C(=O)NCC(=O)N[C@@H](CCCCN)C(=O)N[C@@H](CCC(=O)O)C(=O)N[C@@H](Cc1ccccc1)C(=O)N[C@@H](CCCCN)C(=O)N[C@@H](CCCNC(=N)N)C(=O)N[C@H](C(=O)N[C@H](C(=O)N[C@@H](CCC(N)=O)C(=O)N[C@@H](CCCNC(=N)N)C(=O)N[C@H](C(=O)N[C@@H](CCCCN)C(=O)N[C@@H](CC(=O)O)C(=O)N[C@@H](Cc1ccccc1)C(=O)N[C@@H](CC(C)C)C(=O)N[C@@H](CCCNC(=N)N)C(=O)N[C@@H](CC(N)=O)C(=O)N[C@@H](CC(C)C)C(=O)N[C@H](C(=O)N1CCC[C@H]1C(=O)N[C@@H](CCCNC(=N)N)C(=O)N[C@H](C(=O)N[C@@H](CCC(=O)O)C(=O)N[C@@H](CO)C(N)=O)[C@@H](C)O)C(C)C)[C@@H](C)CC)C(C)C)[C@@H](C)CC
metabolised at 0.5 h, 100 µM [8]: 100%

CC(C)C[C@H](NC(=O)[C@H](CC(C)C)NC(=O)[C@H](CCCCN)NC(=O)[C@H](CC(C)C)NC(=O)[C@H](CC(C)C)NC(=O)[C@H](CCCCN)NC(=O)[C@H](CCCCN)NC(=O)[C@H](CC(C)C)NC(=O)[C@H](CC(C)C)NC(=O)[C@H](CCCCN)NC(=O)[C@H](CCCCN)NC(=O)[C@H](CC(C)C)NC(=O)[C@H](CC(C)C)NC(=O)[C@H](CCCCN)NC(=O)[C@@H](N)CC(C)C)C(N)=O
inhibition [9]: Active
inhibition [10]: Active
inhibition [11]: Active
inhibition [12]: Active
inhibition [13]: Active
inhibition [14]: Active
inhibition [15]: Active
inhibition [16]: Active
inhibition [17]: Active
Activity [18]: Active
Activity [19]: Active
Activity [20]: Active
Activity [21]: Active
Activity [22]: 41.24%
Activity [23]: >97.91%
Activity [24]: Active
Activity [25]: Active
Activity [26]: Active
